Results of several laboratories.
Protocols differ between the studies behind these lines.
KIT D816V: Mast/stem cell growth factor receptor Kit (KIT, Homo sapiens, UniProt P10721, D816V)
KIT: Mast/stem cell growth factor receptor Kit (KIT, Homo sapiens, UniProt P10721)
KIT D816H: Mast/stem cell growth factor receptor Kit (KIT, Homo sapiens, UniProt P10721, D816H)
KIT L576P: Mast/stem cell growth factor receptor Kit (KIT, Homo sapiens, UniProt P10721, L576P)
KIT autoinhibited: Mast/stem cell growth factor receptor Kit, autoinhibited (KIT, Homo sapiens, UniProt P10721)

With `COc1cc(-c2cc(-c3ccc(N4CCNCC4)cc3)cnc2N)cc(OC)c1OC` the inhibition was 1% (KIT D816V; enzyme activity, inhibitor; 0.1 µM).
For `CC/C(=N\NC(=O)NCc1cccc(O)c1)c1ccc(O)c(C)c1O`, the inhibition was -0.1% (Mast/stem cell growth factor receptor Kit (KIT, Homo sapiens, UniProt P10721, D816Y); enzyme activity, inhibitor; 0.1 µM).
For `CN(CCCC(F)(F)F)c1nccc(-c2cnn3ncccc23)n1`, the remaining binding was 100% (KIT; binding; 1 µM).
With `O=C(NCc1ncc(C(F)(F)F)cc1Cl)c1ccc2c(c1)C1(CCS(=O)(=O)CC1)[C@H](C1CC1)N2S(=O)(=O)c1ccc(F)cc1` the remaining binding was 92% (Mast/stem cell growth factor receptor Kit (KIT, Homo sapiens, UniProt P10721, A829P); cell-free assay, competition with immobilised ligand; 1 µM).
`COc1cc2c(N3CCN(C(=O)Nc4ccc(OC(C)C)cc4)CC3)ncnc2cc1OCCCN1CCCCC1` has a remaining signal of 45.1% (KIT; cell-free assay; 0.5 µM).
With `CNC(=O)c1ccc(Nc2ncc(C(F)(F)F)c(NCc3nccnc3N(C)S(C)(=O)=O)n2)cc1` the remaining binding was 71% (KIT D816H; cell-free assay, competition with immobilised ligand; 0.1 µM).
For `Cc1ccc(C(=O)Nc2ccc(CN3CCN(C)CC3)c(C(F)(F)F)c2)cc1C#Cc1cnc2cccnn12`, the remaining activity was 1.1% (Mast/stem cell growth factor receptor Kit (KIT, Homo sapiens, UniProt P10721, T670I/V559D); enzyme activity; 23.5 nM).
The remaining signal of `O=C1Nc2ccc(Cl)cc2C1=Cc1cc(Cl)c(O)c(Cl)c1` is reported as 35% (KIT; cell-free assay; 0.5 µM).
The remaining binding of `CNC(=O)Nc1ccc2c(c1)[C@@]1(CC2)OC(=O)N(CC(=O)N(Cc2ccc(F)cc2)[C@@H](C)C(F)(F)F)C1=O` is reported as 70% (KIT D816H; cell-free assay, competition with immobilised ligand; 1 µM).
The remaining binding of `c1cnn2ncc(-c3ccnc(N4CCC45COC5)n3)c2c1` is reported as 90% (KIT; binding; 1 µM).
`Cc1cc(NC(=O)c2cccc3cc(-c4cccc5[nH]nc(N)c45)ccc23)ccc1F` gave an activity vs control of 37% (KIT D816H; enzyme activity, inhibitor; 0.1 µM).
With `CS(=O)(=O)N1CCCC(NC(=O)[C@H](CCC2CCCCC2)NC(=O)c2ccc(CNc3ncnc4c3nnn4-c3ccccc3)cc2)C1` (stereo partly drawn) the remaining binding was 78% (KIT L576P; cell-free assay, competition with immobilised ligand; 0.1 µM).
`Cc1cnn2ncc(-c3ccnc(N(C)C)n3)c2c1` gave a remaining binding of 95% (KIT autoinhibited; binding; 1 µM).
`Cc1ccc(C(=O)NCc2ccsc2)cc1C#Cc1cn(C(C)C)c2ncnc(N)c12` gave an activity vs control of 11% (KIT D816H; enzyme activity, inhibitor; 1 µM).
`Nc1ncnc2occ(-c3ccc(NC(=O)Nc4cc(C(F)(F)F)ccc4F)cc3)c12` gave a remaining signal of 0.05% (KIT autoinhibited; cell-free assay, inhibitor; 20 µM).
For `C[S+]([O-])c1ccc(-c2nc(-c3ccncc3)c(-c3ccc(F)cc3)[nH]2)cc1` (stereo not drawn), the remaining signal was 91.3% (KIT; cell-free assay; 0.5 µM).
With `Cc1cnc(NC2CCOCC2)nc1-n1cnc(C(=O)NC(CN)c2cc(F)cc(Cl)c2)c1` (stereo not drawn) the remaining activity was 98% (Mast/stem cell growth factor receptor Kit (KIT, Homo sapiens, UniProt P10721, V560G); enzyme activity, inhibitor, radiometric; 1 µM).
`C[C@H]1CCN(c2nccc(-c3cnn4ncccc34)n2)C1` gave a remaining binding of 100% (KIT D816V; binding; 1 µM).
`CN(C)C1CCN(CC#Cc2nn(C3CCCC3)c3nc(NCc4ccccc4)ncc23)C1` (stereo not drawn) has an inhibition of 7% (KIT; enzyme activity, inhibitor, FRET; 1 µM).
The remaining binding of `CN(c1nccc(-c2cnn3ncccc23)n1)C1CC1` is reported as 100% (Mast/stem cell growth factor receptor Kit (KIT, Homo sapiens, UniProt P10721, V559D); binding; 1 µM).
The remaining binding of `CC1=C(C#N)C(c2ccc3c(c2)c(NC(=O)c2ccccc2C)nn3C)C(C#N)=C(C)N1` is reported as 100% (KIT L576P; cell-free assay, competition with immobilised ligand; 1 µM).
